Test results published in ChEMBL document CHEMBL1250433, “Synthesis of 5-arylidene-2-amino-4-azolones and evaluation of their anticancer activity” (2010).

Columns and labels:
Assay type in all cases: functional
UO-31 = assay: Cytotoxicity against human UO31 cells; conditions: for TGI: read-out: pTGI (converted)
In short: (§1)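 Tested in the US National Cancer Institute 60 human tumour cell line screen. Dose-response parameters were calculated per cell line: GI50 (molar concentration giving 50% net growth inhibition), TGI (molar concentration giving total growth inhibition) and LC50 (molar concentration giving 50% net cell kill).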

CCRF-CEM = assay: Cytotoxicity against human CCRF-CEM cells; conditions: for TGI: read-out: pTGI (converted); in short: as §1
HL-60(TB) = assay: Cytotoxicity against human HL-60(TB) cells; conditions: for TGI: read-out: pTGI (converted)
In short: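 Tested in the National Cancer Institute 60 human tumour cell line in vitro screen, which includes leukaemia lines. From the dose–response data, GI50 is the molar concentration giving 50% inhibition of net cell growth, TGI is total growth inhibition, and LC50 is 50% net cell kill. Values are expressed as Log GI50.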

HCT-15 = assay: Cytotoxicity against human HCT15 cells; in short: as §1
OVCAR-3 = assay: Cytotoxicity against human OVCAR-3 cells; conditions: for TGI: read-out: pTGI (converted); in short: as §1
CAKI-1 = assay: Cytotoxicity against human Caki1 cells; conditions: for TGI: read-out: pTGI (converted); in short: as §1
RPMI-8226 = assay: Cytotoxicity against human RPMI8226 cells; in short: as §1
MOLT-4 = assay: Cytotoxicity against human MOLT4 cells; in short: as §1
MCF7 = assay: Cytotoxicity against human MCF7 cells; conditions: for TGI: read-out: pTGI (converted); in short: as §1
NCI-H460 = assay: Cytotoxicity against human NCI-H460 cells; conditions: for TGI: read-out: pTGI (converted); in short: as §1
K562 = assay: Cytotoxicity against human K562 cells; in short: as §1
MDA-MB-435 = assay: Cytotoxicity against human MDA-MB-435 cells; conditions: for TGI: read-out: pTGI (converted); in short: as §1
U-251 = assay: Cytotoxicity against human U251 cells; in short: as §1
NCI-H23 = assay: Cytotoxicity against human NCI-H23 cells; conditions: for TGI: read-out: pTGI (converted); in short: as §1
RXF 393 = assay: Cytotoxicity against human RXF393 cells; in short: as §1
SR = assay: Cytotoxicity against human SR cells; conditions: for TGI: read-out: pTGI (converted); in short: as §1
KM12 = assay: Cytotoxicity against human KM12 cells; in short: as §1
[1] = Cytotoxicity against human 786-O cells; in short: as §1
HCT-116 = assay: Cytotoxicity against human HCT116 cells; in short: as §1
SNB-75 = assay: Cytotoxicity against human SNB75 cells; in short: as §1
SF-295 = assay: Cytotoxicity against human SF295 cells; in short: as §1
T47D = assay: Cytotoxicity against human T47D cells; in short: as §1
HCC 2998 = assay: Cytotoxicity against human HCC2998 cells; in short: as §1
NCI/ADR-RES = assay: Cytotoxicity against human NCI/ADR-RES cells; in short: as §1
SW-620 = assay: Cytotoxicity against human SW620 cells; conditions: for TGI: read-out: pTGI (converted); in short: as §1
COLO 205 = assay: Cytotoxicity against human COLO205 cells; in short: as §1
SF-268 = assay: Cytotoxicity against human SF268 cells; in short: as §1
HOP-62 = assay: Cytotoxicity against human HOP62 cells; in short: as §1
OVCAR-4 = assay: Cytotoxicity against human OVCAR4 cells; in short: as §1
M14 = assay: Cytotoxicity against human M14 cells; in short: as §1
SK-MEL-5 = assay: Cytotoxicity against human SK-MEL-5 cells; in short: as §1
PC-3 = assay: Cytotoxicity against human PC3 cells; conditions: for TGI: read-out: pTGI (converted); in short: as §1

COc1cc(/C=C2\SC(Nc3ccc(O)cc3)=NC2=O)ccc1OCc1ccc(F)cc1
GI50 (UO-31): 891 nM
TGI (UO-31): 28.8 µM
GI50 (CCRF-CEM): 200 nM
TGI (CCRF-CEM): 1.15 µM
GI50 (HL-60(TB)): 603 nM
TGI (HL-60(TB)): 10.2 µM

O=C1N=C(Nc2ccc(O)cc2)S/C1=C\c1ccc(Cl)cc1
GI50 (HCT-15): 427 nM
TGI (HCT-15; read-out: pTGI): > 100 µM
GI50 (OVCAR-3): 162 nM
TGI (OVCAR-3): 490 nM
GI50 (CAKI-1): 501 nM
TGI (CAKI-1): 6.46 µM
GI50 (RPMI-8226): 407 nM
TGI (RPMI-8226; read-out: pTGI): > 100 µM
GI50 (MOLT-4): 603 nM
TGI (MOLT-4; read-out: pTGI (converted)): 17 µM
GI50 (MCF7): 50.1 nM
TGI (MCF7): 219 nM
GI50 (NCI-H460): 977 nM
TGI (NCI-H460): 87.1 µM
GI50 (K562): 257 nM
GI50 (MDA-MB-435): 398 nM
TGI (MDA-MB-435): 1660 nM
GI50 (U-251): 490 nM
GI50 (NCI-H23): 562 nM
TGI (NCI-H23): 3240 nM
GI50 (CCRF-CEM): 851 nM
TGI (CCRF-CEM): 10.2 µM
GI50 (HL-60(TB)): 437 nM
TGI (HL-60(TB)): 10.2 µM
GI50 (RXF 393): 117 nM
TGI (RXF 393; read-out: pTGI (converted)): 3.98 µM
GI50 (SR): 145 nM
TGI (SR): 525 nM

O=C1N=C(Nc2ccc(O)cc2)S/C1=C\c1ccc(F)cc1
GI50 (KM12): 132 nM
TGI (KM12; read-out: pTGI (converted)): 741 nM
GI50 ([1]; 786-0): 309 nM
TGI ([1]; 786-0, read-out: pTGI (converted)): 10 µM
GI50 (OVCAR-3): 324 nM
TGI (OVCAR-3): 562 nM
GI50 (CAKI-1): 479 nM
TGI (CAKI-1): 2.45 µM
GI50 (HCT-116): 219 nM
TGI (HCT-116; read-out: pTGI (converted)): 4.37 µM
GI50 (MCF7): 35.5 nM
TGI (MCF7): 115 nM
GI50 (SNB-75): 407 nM
TGI (SNB-75; read-out: pTGI): > 100 µM
GI50 (NCI-H460): 263 nM
TGI (NCI-H460): 0.955 µM
GI50 (SF-295): 380 nM
TGI (SF-295; read-out: pTGI (converted)): 1910 nM
GI50 (T47D): 661 nM
TGI (T47D; read-out: pTGI): > 100 µM
GI50 (HCC 2998): 562 nM
TGI (HCC 2998; read-out: pTGI (converted)): 2140 nM
GI50 (NCI/ADR-RES): 631 nM
TGI (NCI/ADR-RES; read-out: pTGI (converted)): 3.16 µM
GI50 (MDA-MB-435): 31.6 nM
TGI (MDA-MB-435): 145 nM
GI50 (NCI-H23): 372 nM
TGI (NCI-H23): 2090 nM
GI50 (SW-620): 525 nM
TGI (SW-620): > 100000 nM
GI50 (COLO 205): 631 nM
TGI (COLO 205; read-out: pTGI): > 100 µM
GI50 (SF-268): 490 nM
TGI (SF-268; read-out: pTGI (converted)): 4.37 µM
GI50 (HOP-62): 427 nM
TGI (HOP-62; read-out: pTGI (converted)): 13.2 µM
GI50 (UO-31): 955 nM
TGI (UO-31): > 100 µM
GI50 (OVCAR-4): 832 nM
TGI (OVCAR-4; read-out: pTGI): > 100 µM
GI50 (M14): 617 nM
TGI (M14; read-out: pTGI (converted)): 11.5 µM
GI50 (SR): 537 nM
TGI (SR): > 100000 nM

O=C1N=C(Nc2cccc(O)c2)S/C1=C\C(Cl)=C/c1ccc([N+](=O)[O-])cc1
GI50 (OVCAR-3): 372 nM
TGI (OVCAR-3): 955 nM
GI50 (SW-620): 832 nM
TGI (SW-620): 2630 nM

O=C1N=C(Nc2cccc(O)c2)S/C1=C\c1ccc(Cl)cc1
GI50 (OVCAR-3): 490 nM
TGI (OVCAR-3): 2750 nM

CN(C1=NC(=O)/C(=C/c2cccc(Cl)c2Cl)S1)c1ccc(O)cc1
GI50 (SR): 437 nM
TGI (SR): 2630 nM

CN(C1=NC(=O)/C(=C/C(Cl)=C\c2ccc([N+](=O)[O-])cc2)S1)c1ccc(O)cc1
GI50 (SK-MEL-5): < 10 nM
TGI (SK-MEL-5; read-out: pTGI): < 10 nM

O=C1N=C(Nc2ccc(Cl)cc2)N/C1=C\c1ccc(Cl)cc1
GI50 (PC-3): 380 nM
TGI (PC-3): 4.37 µM

O=C1N=C(Nc2ccccc2Cl)N/C1=C\c1ccc(Cl)cc1Cl
GI50 (HL-60(TB)): 123 nM
TGI (HL-60(TB)): 1.82 µM

O=C1N=C(Nc2cccc(Cl)c2)N/C1=C\c1cccc(F)c1
GI50 (MOLT-4): 1050 nM

COc1ccc(CNC2=NC(=O)/C(=C/c3ccccc3Cl)N2)cc1
GI50 (PC-3): 91.2 nM
TGI (PC-3): 27.5 µM

O=C1N=C(NCc2ccc(Cl)cc2)N/C1=C\c1c(Cl)cccc1Cl
GI50 (CCRF-CEM): 1070 nM
TGI (CCRF-CEM): 29.5 µM

COc1ccc(/C=C2\SC(Nc3ccc(O)cc3)=NC2=O)cc1OC
GI50 (K562): 398 nM
TGI (K562; read-out: pTGI (converted)): 6.76 µM
GI50 (MDA-MB-435): 407 nM
TGI (MDA-MB-435): 2040 nM
